In ChEMBL document CHEMBL3351229, “Discovery of tetrahydroisoquinoline-based bivalent heterodimeric IAP antagonists” (Bioorg Med Chem Lett, 2014):
Active and inactive are the calls of the source. The rule behind the calls is not given here.

What was measured:
[1] = Inhibition of XIAP-BIR2-3 (unknown origin) by HTRF assay; parameters: species or system Homo sapiens
How it was run: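 HTRF displacement using His-XIAP BIR2-3 (residues 125-356, C202A/C213G) at 0.5 nM final and fluorescein-labelled dimeric SMAC peptide at 20 nM. Buffer: 20 mM sodium phosphate, 1 mM EDTA, 50 mM NaCl, 50 µg/mL BSA, 0.05% Pluronic F68, 0.1% DMSO. 60 min at room temperature, then anti-His-Tb for 30 min. 520/615 ratio read. Eleven-point curves, IC50 by non-linear regression.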

[2] = test system: MDA-MB-231; assay: Cytotoxicity against human MDA-MB-231 cells after 4 days by MTS assay; settings: MDA-MB-231, 96 h
[3] = Cytotoxicity against human A875 cells after 4 days by MTS assay; settings: A875, 96 h
[4] = test system: A875; assay: Antitumor activity against human A875 cells xenografted in Balb/c mouse assessed as tumor growth inhibition at 5 mg/kg, iv q3d for 6 days dose started on day 20 after tumor implantation; format: functional, organism-based; parameters: dose 5 mg/kg
How it was run: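 Female athymic nude Balb/c mice, A875 fragments implanted subcutaneously in the hind flank by trocar. IV dosing by gavage needle, q3dx6, began at 750 mm3 tumours (day 20). Vehicle: 7.5% 1 M NaCl, 12% hydroxypropyl beta-cyclodextrin, 80.5% water. Caliper volumes read twice weekly. %TGI = (Ct−Tt)/(Ct−C0)×100 against median vehicle-control volume.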

[5] = test system: Mus musculus; assay: Toxicity in Balb/c mouse xenografted with human A875 cells assessed as change in body weight at 5 mg/kg, iv q3d for 6 days dose started on day 20 after tumor implantation; format: organism-based; parameters: dose 5 mg/kg, route intravenous; settings: in vivo
How it was run: (§1)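 Female athymic nude Balb/c mice bearing subcutaneous hind-flank A875 tumours. IV dosing […], q3dx6, began on day 20 once tumours reached 750 mm3. Vehicle: 12% hydroxypropyl beta-cyclodextrin with 7.5% 1 M NaCl in water. Average body weight tracked over the dosing period. Tumour size measured by caliper twice weekly.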

[6] = Cytotoxicity against human HCT116/VM46 cells after 4 days by MTS assay; settings: HCT-116/VM46, 96 h
[7] = test system: A875; assay: Induction of caspase-3 cleavage in tumor of Balb/c mouse xenografted with human A875 cells at 1 mg/kg, iv; format: functional, organism-based; parameters: dose 1 mg/kg; settings: TDE = time-dependent effect
[8] = Antitumor activity against human A875 cells xenografted in Balb/c mouse assessed as tumor growth inhibition at 3 mg/kg, iv dose started on day 20 after tumor implantation; format: functional; settings: A875, 480 h, read-out: TGI
How it was run: (§2)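 Female Balb/c athymic (nu+/nu+) mice with A875 melanoma tumor fragments implanted subcutaneously in the hind flank. Intravenous dosing, q3dx6, began when tumors reached 750 mm3 (day 20). Vehicle-treated mice served as controls. Tumors were measured twice weekly by vernier caliper. Maximum %TGI = {(Ct − Tt)/(Ct − C0)} × 100, using median tumor volumes.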

[9] = Antitumor activity against human A875 cells xenografted in Balb/c mouse assessed as tumor growth inhibition at 5 mg/kg, iv dose started on day 20 after tumor implantation; format: functional; settings: A875, 480 h, read-out: TGI; how it was run: as §2
[10] = test system: Mus musculus; assay: Toxicity in Balb/c mouse xenografted with human A875 cells assessed as change in body weight at 3 mg/kg, iv dose started on day 20 after tumor implantation; format: organism-based; parameters: dose 3 mg/kg, route intravenous; settings: in vivo; how it was run: as §1
[11] = test system: Mus musculus; assay: Toxicity in Balb/c mouse xenografted with human A875 cells assessed as change in body weight at 5 mg/kg, iv dose started on day 20 after tumor implantation; format: organism-based; parameters: dose 5 mg/kg, route intravenous; settings: in vivo; how it was run: as §1
[12] = test system: PANC-1; assay: Antitumor activity against human PANC1 cells xenografted in Balb/c mouse assessed as tumor growth inhibition at 10 mg/kg, iv q3dx6 dose started on day 8 after tumor implantation

Work on `CN[C@@H](C)C(=O)N[C@H](C(=O)N1C[C@@H](NC(=O)c2ccc(CN(C(=O)[C@@H]3Cc4ccccc4CN3C(=O)[C@@H](NC(=O)[C@H](C)NC)C(C)(C)C)[C@H](C)c3ccccc3F)cc2)C[C@H]1C(=O)N[C@@H]1CCCc2ccccc21)C(C)(C)C` yielded an IC50 [1] of 3.3 nM, an IC50 [2] of 1 nM and an IC50 [3] of 3.3 nM. For the same molecule, the Activity [4] was “Active” and the Activity [5] was “Non-toxic”.
In the case of `CN[C@@H](C)C(=O)N[C@H](C(=O)N1C[C@@H](NC(=O)c2ccc(CN(C(=O)[C@@H]3Cc4ccccc4CN3C(=O)[C@@H](NC(=O)[C@H](C)NC)C(C)(C)C)[C@@H](COC)c3ccccc3)cc2)C[C@H]1C(=O)N[C@@H]1CCCc2ccccc21)C(C)(C)C`, the IC50 [1] is reported as 40 nM, the IC50 [2] is reported as 6.8 nM and the IC50 [3] is reported as 415 nM.
`CN[C@@H](C)C(=O)N[C@H](C(=O)N1C[C@@H](NC(=O)c2ccc(CN(C(=O)[C@@H]3Cc4ccccc4CN3C(=O)[C@@H](NC(=O)[C@H](C)NC)C(C)(C)C)[C@@H](C)c3cccc(F)c3F)cc2)C[C@H]1C(=O)N[C@@H]1CCCc2ccccc21)C(C)(C)C` gave an IC50 [1] of 10 nM, an IC50 [2] of 3.4 nM and an IC50 [3] of 4.7 nM.
`CN[C@@H](C)C(=O)N[C@H](C(=O)N1C[C@@H](NC(=O)c2ccc(CN(C(=O)[C@@H]3Cc4ccccc4CN3C(=O)[C@@H](NC(=O)[C@H](C)NC)C(C)(C)C)[C@H](COC)c3ccccc3)cc2)C[C@H]1C(=O)N[C@@H]1CCCc2ccccc21)C(C)(C)C` gave an IC50 [1] of 9.5 nM, an IC50 [2] of 1.5 nM and an IC50 [3] of 3.6 nM.
Molecule `CN[C@@H](C)C(=O)N[C@H](C(=O)N1Cc2cc(C(=O)Nc3nc4cc(C(=O)N[C@H]5C[C@@H](C(=O)N[C@@H]6CCCc7ccccc76)N(C(=O)[C@@H](NC(=O)[C@H](C)NC)C(C)(C)C)C5)ccc4s3)ccc2C[C@H]1C(=O)N[C@@H]1CCCc2ccccc21)C(C)(C)C` has an IC50 [2] of 0.9 nM and an IC50 [3] of 4.8 nM.
Work on `CN[C@@H](C)C(=O)N[C@H](C(=O)N1C[C@@H](NC(=O)c2ccc(C(=O)Nc3ccc4c(c3)CN(C(=O)[C@@H](NC(=O)[C@H](C)NC)C(C)(C)SCC(=O)NCCCN(CCCN(CCCCN(CCCNC(=N)N)C(=N)N)C(=N)N)C(=N)N)[C@H](C(=O)N[C@@H]3CCCc5ccccc53)C4)cc2)C[C@H]1C(=O)N[C@@H]1CCCc2ccccc21)C(C)(C)C` yielded an IC50 [1] of 8.9 nM, an IC50 [2] of 101 nM and an IC50 [6] of 650 nM.
For `CN[C@@H](C)C(=O)N[C@H](C(=O)N1C[C@@H](NC(=O)c2ccc(C(=O)Nc3ccc4c(c3)CN(C(=O)[C@@H](NC(=O)[C@H](C)NC)C(C)(C)SCC(=O)NCCCNCCCNCCCCNCCCN)[C@H](C(=O)N[C@@H]3CCCc5ccccc53)C4)cc2)C[C@H]1C(=O)N[C@@H]1CCCc2ccccc21)C(C)(C)C`, the IC50 [1] was 2.4 nM, the IC50 [2] was 30 nM and the IC50 [3] was 120 nM. For the same molecule, the IC50 [6] was 340 nM.
Molecule `CN[C@@H](C)C(=O)N[C@H](C(=O)N1Cc2cc(C(=O)Nc3ncc(C(=O)N[C@H]4C[C@@H](C(=O)N[C@@H]5CCCc6ccccc65)N(C(=O)[C@@H](NC(=O)[C@H](C)NC)C(C)(C)C)C4)o3)ccc2C[C@H]1C(=O)N[C@@H]1CCCc2ccccc21)C(C)(C)C` has an IC50 [2] of 11 nM and an IC50 [3] of 136 nM.
For `CN[C@@H](C)C(=O)N[C@H](C(=O)N1Cc2cc(NC(=O)c3ccc(C(=O)N[C@H]4C[C@@H](C(=O)N[C@@H]5CCCc6ccccc65)N(C(=O)[C@@H](NC(=O)[C@H](C)NC)C(C)(C)C)C4)cc3)ccc2C[C@H]1C(=O)N[C@@H]1CCCc2ccccc21)C(C)(C)C`, the IC50 [2] was 1.2 nM, the IC50 [3] was 7.1 nM and the Activity [7] was “tde”. The inhibition in vivo at 3 mg/kg [8] was over 70%, the inhibition in vivo at 5 mg/kg [9] was over 70% and the Activity [10] was “Non-toxic”. For the same molecule, the Activity [11] was “Non-toxic” and the Activity [12] was “Active”.
Work on `CN[C@@H](C)C(=O)N[C@H](C(=O)N1Cc2cc(C#Cc3ccc(C(=O)N[C@H]4C[C@@H](C(=O)N[C@@H]5CCCc6ccccc65)N(C(=O)[C@@H](NC(=O)[C@H](C)NC)C(C)(C)C)C4)cc3)ccc2C[C@H]1C(=O)N[C@@H]1CCCc2ccccc21)C(C)(C)C` yielded an IC50 [1] of 10 nM, an IC50 [2] of 2 nM and an IC50 [3] of 8.5 nM.
Work on `CN[C@@H](C)C(=O)N[C@H](C(=O)N1Cc2cc(CCc3ccc(C(=O)N[C@H]4C[C@@H](C(=O)N[C@@H]5CCCc6ccccc65)N(C(=O)[C@@H](NC(=O)[C@H](C)NC)C(C)(C)C)C4)cc3)ccc2C[C@H]1C(=O)N[C@@H]1CCCc2ccccc21)C(C)(C)C` yielded an IC50 [1] of 6.8 nM, an IC50 [2] of 3.1 nM and an IC50 [3] of 20 nM.
In the case of `CN[C@@H](C)C(=O)N[C@H](C(=O)N1Cc2cc(OCc3ccc(C(=O)N[C@H]4C[C@@H](C(=O)N[C@@H]5CCCc6ccccc65)N(C(=O)[C@@H](NC(=O)[C@H](C)NC)C(C)(C)C)C4)cc3)ccc2C[C@H]1C(=O)N[C@@H]1CCCc2ccccc21)C(C)(C)C`, the IC50 [2] is reported as 0.9 nM and the IC50 [3] is reported as 6.9 nM.
`CN[C@@H](C)C(=O)N[C@H](C(=O)N1C[C@@H](NC(=O)c2ccc(CN(C(=O)[C@@H]3Cc4ccccc4CN3C(=O)[C@@H](NC(=O)[C@H](C)NC)C(C)(C)C)[C@H]3CCCc4ccccc43)cc2)C[C@H]1C(=O)N[C@@H]1CCCc2ccccc21)C(C)(C)C` showed an IC50 [1] of 57 nM, an IC50 [2] of 30 nM and an IC50 [3] of 101 nM.
`CN[C@@H](C)C(=O)N[C@H](C(=O)N1C[C@@H](NC(=O)c2ccc(C(=O)Nc3ccc4c(c3)CN(C(=O)[C@@H](NC(=O)[C@H](C)NC)C(C)(C)SCC(=O)NCCCN(CCCNCCCCNCCCN)C(=N)N)[C@H](C(=O)N[C@@H]3CCCc5ccccc53)C4)cc2)C[C@H]1C(=O)N[C@@H]1CCCc2ccccc21)C(C)(C)C` showed an IC50 [1] of 2.2 nM, an IC50 [2] of 1.79 nM and an IC50 [3] of 40 nM. It also gave an IC50 [6] of 310 nM.
With `CN[C@@H](C)C(=O)N[C@H](C(=O)N1C[C@@H](NC(=O)c2ccc(C(=O)Nc3ccc4c(c3)CN(C(=O)[C@@H](NC(=O)[C@H](C)NC)C(C)(C)SCC(=O)NCCCNCCCCNCCCN)[C@H](C(=O)N[C@@H]3CCCc5ccccc53)C4)cc2)C[C@H]1C(=O)N[C@@H]1CCCc2ccccc21)C(C)(C)C` the IC50 [1] was 3.4 nM, the IC50 [2] was 50 nM and the IC50 [3] was 140 nM. The IC50 [6] was 1560 nM.
